Source: ChEMBL document CHEMBL2062453, “Lead optimization through VLAK protocol: new annelated pyrrolo-pyrimidine derivatives as antitumor agents” (2012)

Experiments:
Type in all cases: functional
CCRF-CEM = test: Cytotoxicity against human CCRF-CEM cells assessed as cell growth at 10 uM after 48 hrs by SRB assay relative to control; settings: read-out: Activity
How it was run: (§1)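 NCI primary screen of about 60 human tumour lines. Cells inoculated and preincubated, then a single test concentration added and cultures incubated 48 h. Result given as percent growth (G%) of treated versus untreated control cells.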

HL-60(TB) = test: Cytotoxicity against human HL-60(TB) cells assessed as cell growth at 10 uM after 48 hrs by SRB assay relative to control; settings: HL-60, 48 h, read-out: Activity
K562 = test: Cytotoxicity against human K562 cells assessed as cell growth at 10 uM after 48 hrs by SRB assay relative to control; settings: K562, 48 h, read-out: Activity; how it was run: as §1
SR = test: Cytotoxicity against human SR cells assessed as cell growth at 10 uM after 48 hrs by SRB assay relative to control; settings: read-out: Activity
How it was run: (§2)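 NCI single-dose primary screen across about 60 human tumour lines. Each line was inoculated and preincubated on microtiter plates, then exposed to one concentration of agent for 48 h. Growth is reported as percent growth (G%) of treated cells versus untreated control cells.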

A549 = test: Cytotoxicity against human A549 cells assessed as cell growth at 10 uM after 48 hrs by SRB assay relative to control; settings: A549, 48 h, read-out: Activity; how it was run: as §1
NCI-H23 = test: Cytotoxicity against human NCI-H23 cells assessed as cell growth at 10 uM after 48 hrs by SRB assay relative to control; settings: NCI-H23, 48 h, read-out: Activity
COLO 205 = test: Cytotoxicity against human COLO205 cells assessed as cell growth at 10 uM after 48 hrs by SRB assay relative to control; settings: COLO 205, 48 h, read-out: Activity; how it was run: as §1
HCC 2998 = test: Cytotoxicity against human HCC2998 cells assessed as cell growth at 10 uM after 48 hrs by SRB assay relative to control; settings: HCC 2998, 48 h, read-out: Activity; how it was run: as §1
SF-268 = test: Cytotoxicity against human SF268 cells assessed as cell growth at 10 uM after 48 hrs by SRB assay relative to control; settings: SF-268, 48 h, read-out: Activity
SF-295 = test: Cytotoxicity against human SF295 cells assessed as cell growth at 10 uM after 48 hrs by SRB assay relative to control; settings: SF-295, 48 h, read-out: Activity
SF-539 = test: Cytotoxicity against human SF539 cells assessed as cell growth at 10 uM after 48 hrs by SRB assay relative to control; settings: SF-539, 48 h, read-out: Activity
SNB-19 = test: Cytotoxicity against human SNB19 cells assessed as cell growth at 10 uM after 48 hrs by SRB assay relative to control; settings: SNB-19, 48 h, read-out: Activity
SNB-75 = test: Cytotoxicity against human SNB75 cells assessed as cell growth at 10 uM after 48 hrs by SRB assay relative to control; settings: SNB-75, 48 h, read-out: Activity
LOX IMVI = test: Cytotoxicity against human LOXIMVI cells assessed as cell growth at 10 uM after 48 hrs by SRB assay relative to control; settings: read-out: Activity; how it was run: as §1
M14 = test: Cytotoxicity against human M14 cells assessed as cell growth at 10 uM after 48 hrs by SRB assay relative to control; settings: M14, 48 h, read-out: Activity; how it was run: as §1
MDA-MB-435 = test: Cytotoxicity against human MDA-MB-435 cells assessed as cell growth at 10 uM after 48 hrs by SRB assay relative to control; settings: MDA-MB-435, 48 h, read-out: Activity
SK-MEL-2 = test: Cytotoxicity against human SK-MEL-2 cells assessed as cell growth at 10 uM after 48 hrs by SRB assay relative to control; settings: SK-MEL-2, 48 h, read-out: Activity
SK-MEL-28 = test: Cytotoxicity against human SK-MEL-28 cells assessed as cell growth at 10 uM after 48 hrs by SRB assay relative to control; settings: SK-MEL-28, 48 h, read-out: Activity
UACC-62 = test: Cytotoxicity against human UACC62 cells assessed as cell growth at 10 uM after 48 hrs by SRB assay relative to control; settings: UACC-62, 48 h, read-out: Activity; how it was run: as §2
OVCAR-4 = test: Cytotoxicity against human OVCAR4 cells assessed as cell growth at 10 uM after 48 hrs by SRB assay relative to control; settings: OVCAR-4, 48 h, read-out: Activity
OVCAR-5 = test: Cytotoxicity against human OVCAR5 cells assessed as cell growth at 10 uM after 48 hrs by SRB assay relative to control; settings: OVCAR-5, 48 h, read-out: Activity
OVCAR-8 = test: Cytotoxicity against human OVCAR8 cells assessed as cell growth at 10 uM after 48 hrs by SRB assay relative to control; settings: OVCAR-8, 48 h, read-out: Activity
NCI/ADR-RES = test: Cytotoxicity against human NCI/ADR-RES cells assessed as cell growth at 10 uM after 48 hrs by SRB assay relative to control; settings: read-out: Activity
786-0 = test: Cytotoxicity against human 786-0 cells assessed as cell growth at 10 uM after 48 hrs by SRB assay relative to control; settings: 786-0, 48 h, read-out: Activity; how it was run: as §1
ACHN = test: Cytotoxicity against human ACHN cells assessed as cell growth at 10 uM after 48 hrs by SRB assay relative to control; settings: read-out: Activity; how it was run: as §1
RXF 393 = test: Cytotoxicity against human RXF393 cells assessed as cell growth at 10 uM after 48 hrs by SRB assay relative to control; settings: RXF 393, 48 h, read-out: Activity
SN12C = test: Cytotoxicity against human SN12C cells assessed as cell growth at 10 uM after 48 hrs by SRB assay relative to control; settings: read-out: Activity
TK-10 = test: Cytotoxicity against human TK10 cells assessed as cell growth at 10 uM after 48 hrs by SRB assay relative to control; settings: TK-10, 48 h, read-out: Activity; how it was run: as §2
UO-31 = test: Cytotoxicity against human UO31 cells assessed as cell growth at 10 uM after 48 hrs by SRB assay relative to control; settings: UO-31, 48 h, read-out: Activity; how it was run: as §2
PC-3 = test: Cytotoxicity against human PC3 cells assessed as cell growth at 10 uM after 48 hrs by SRB assay relative to control; settings: PC-3, 48 h, read-out: Activity
MDA-MB-231 = test: Cytotoxicity against human MDA-MB-231 cells assessed as cell growth at 10 uM after 48 hrs by SRB assay relative to control; settings: MDA-MB-231, 48 h, read-out: Activity; how it was run: as §1
BT-549 = test: Cytotoxicity against human BT549 cells assessed as cell growth at 10 uM after 48 hrs by SRB assay relative to control; settings: BT-549, 48 h, read-out: Activity; how it was run: as §1
MDA-MB-468 = test: Cytotoxicity against human MDA-MB-468 cells assessed as cell growth at 10 uM after 48 hrs by SRB assay relative to control; settings: MDA-MB-468, 48 h, read-out: Activity

Row | Structure (SMILES) | growth at 10 µM (CCRF-CEM) | growth at 10 µM (HL-60(TB)) | growth at 10 µM (K562) | growth at 10 µM (SR) | growth at 10 µM (A549) | growth at 10 µM (NCI-H23) | growth at 10 µM (COLO 205) | growth at 10 µM (HCC 2998) | growth at 10 µM (SF-268) | growth at 10 µM (SF-295) | growth at 10 µM (SF-539) | growth at 10 µM (SNB-19) | growth at 10 µM (SNB-75) | growth at 10 µM (LOX IMVI) | growth at 10 µM (M14) | growth at 10 µM (MDA-MB-435) | growth at 10 µM (SK-MEL-2) | growth at 10 µM (SK-MEL-28) | growth at 10 µM (UACC-62) | growth at 10 µM (OVCAR-4) | further results
1 | CSC1=Nc2c(c(C)c(C)n2CCCC(=O)NCCc2cnc[nH]2)C2=NC(=O)CN12 | 104% | 100% | 100% | 126% | 101% | 103% | 132% | 118% | 130% | 106% | 97% | 102% | 78% | 102% | 102% | 116% | 121% | 113% | 100% | 93% | growth at 10 µM (OVCAR-5): 116%; growth at 10 µM (OVCAR-8): 108%; growth at 10 µM (NCI/ADR-RES): 110%; growth at 10 µM (786-0): 110%; growth at 10 µM (ACHN): 112%; growth at 10 µM (RXF 393): 116%; growth at 10 µM (SN12C): 100%; growth at 10 µM (TK-10): 139%; growth at 10 µM (UO-31): 85%; growth at 10 µM (PC-3): 100%; growth at 10 µM (MDA-MB-231): 110%; growth at 10 µM (BT-549): 120%; growth at 10 µM (MDA-MB-468): 89%
2 | COC(=O)C(Cc1cnc[nH]1)NC(=O)CCCn1c(C)c(C)c2c1N=C(SC)N1CC(=O)N=C21 (centres undefined) | 105% | 92% | 97% | 118% | 98% | 109% | 118% | 103% | 106% | 112% | 91% | 94% | 79% | 92% | 106% | 102% | 105% | 113% | 109% | 90% | growth at 10 µM (OVCAR-5): 106%; growth at 10 µM (OVCAR-8): 103%; growth at 10 µM (NCI/ADR-RES): 110%; growth at 10 µM (786-0): 104%; growth at 10 µM (ACHN): 113%; growth at 10 µM (RXF 393): 112%; growth at 10 µM (SN12C): 107%; growth at 10 µM (TK-10): 111%; growth at 10 µM (UO-31): 96%; growth at 10 µM (PC-3): 88%; growth at 10 µM (MDA-MB-231): 112%; growth at 10 µM (BT-549): 107%; growth at 10 µM (MDA-MB-468): 96%
3 | CCOC(=O)CCCn1c(C)c(C)c2c1N=C(SC)N1CC(=O)N=C21 | 100% | 94% | 94% | 119% | 102% | 117% | 132% | 129% | 132% | 113% | 95% | 108% | 90% | 101% | 106% | 122% | 113% | 114% | 106% | 100% | growth at 10 µM (OVCAR-5): 125%; growth at 10 µM (OVCAR-8): 113%; growth at 10 µM (NCI/ADR-RES): 112%; growth at 10 µM (786-0): 113%; growth at 10 µM (ACHN): 110%; growth at 10 µM (RXF 393): 121%; growth at 10 µM (SN12C): 110%; growth at 10 µM (TK-10): 135%; growth at 10 µM (UO-31): 81%; growth at 10 µM (PC-3): 103%; growth at 10 µM (MDA-MB-231): 112%; growth at 10 µM (BT-549): 119%; growth at 10 µM (MDA-MB-468): 55%
